Bioassay records (PubChem BioAssay)
Only some compounds are listed: those with a hit (about 2.7% of all), similar ones and a draw of the others.
Yeast growth inh: growth inhibitors of yeast BB579 in restrictive medium, primary screen, yeast lifespan-shortening project, S. cerevisiae; OD615, 48 h; inhibition, % at 10 µM; hit rate 0.51% among 140,000;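 active means inhibition above a set limit, 3 SD over the mean compound inhibition, cut at about 44% in these data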
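Assay system – yeast BB579 (DeaD) · Dosing – single compound dose of 10 µM, 0.25% DMSO final · Detection – OD615 turbidity measurement · Buffer or medium – CSMM-D restrictive synthetic medium containing dextrose (glucose) · Benchmarks – positive control amphotericin B 10 µg/mL · Incubation – 48 h exposure, 30 °C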
Yeast life ext: compounds extending yeast replicative lifespan, primary screen, S. cerevisiae, OD615; S. cerevisiae growth with nicotinamide; deaD strain in restrictive glucose medium; inhibition of the nicotinamide effect, % at 10 µM; hit rate 0.68% among 130,000; AID 775, 2007;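 active means inhibition above a set limit, placed 3 SD over the median of all compounds, cut at about 26% in these data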;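 further: 0% = nicotinamide-treated wells and 100% = cells grown without nicotinamide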
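Test system: DeaD-strain S. cerevisiae / Buffer or medium: restrictive glucose medium / Also added: nicotinamide 1.5 mM / Doses: one concentration, 10 µM, DMSO 0.25% / Schedule: 48 h at 30 °C / Signal: OD615 measurement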
sdo1 growth: growth rescue of sdo1-depleted yeast, primary screen, S. cerevisiae, bone marrow failure model. z-score at 10 µM. hit rate 0.21% among 140,000. S. cerevisiae sdo1-depleted JHY4D growth rescue, OD600 30 h; stronger effect = higher value; pdr5 snq2 efflux-pump mutant strain;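 active means z-score above 3 at both the 24 hr and the 30 hr optical density reads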;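 further: z-score against mean and SD of all compound wells on the same plate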
RAM network inh: inhibitors of the yeast RAM network, primary screen, dse1pr::URA3 reporter, 5-FOA selection | S. cerevisiae dse1pr::URA3 reporter, 5-FOA growth OD615, 2 d; analog-sensitive cbk1-as2 kinase mutant strain | inhibition, % at 50 µM | hit rate 1.8% among 190,000;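 active means inhibition above a set limit, 3 SD over mean compound inhibition, cut at about 8.4% in these data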;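 further: 0% = DMSO-only wells with no growth and 100% = 10 µM 1-NA-PP1 full growth; inhibition rescues growth on 5-FOA so higher OD means more RAM inhibition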
* = called active by the depositor; / = not tested or not shown.

SMILES	Yeast growth inh	Yeast life ext	sdo1 growth	RAM network inh
CCCCCCCCNC(=O)/C(C#N)=C/c1ccc2c(c1)OCCO2	-24	5	-0.21	9.4*
COc1ccccc1OCCNc1cc(N2CCCCC2)ccc1[N+](=O)[O-]	-12	-4	-0.12	11*
N#C/C(=C\c1ccc2c(c1)OCCO2)C(=O)NC1CCCCC1	-17	2	-0.7	4
CC1(C)CCCN(C(=O)N2c3ccccc3Sc3ccccc32)C1	-35	-7	-0.46	11*
CCC1=C/C(=C/c2sc3ccccc3[n+]2CC)CC(C)(C)C1	/	/	/	4
O=S(=O)(/N=C(\Sc1ccc(Cl)cc1)c1ccccc1)c1ccccc1	88*	-21	-2.1	-1
COC(=O)C1CCN(C(=O)C23CCC(C)(C(=O)O2)C3(C)C)CC1 (stereo not drawn)	-21	-8	0.58	2
CCOC(=O)C1=NNC2(c3ccc(Cl)cc3)C(=O)N(c3ccc(C)cc3)C(=O)C12 (stereo not drawn)	-9	-1	1.1	11*
CCOC(=O)C1=C(C)NC(SCC(=O)OC)=C(C#N)C1c1ccc(C(=O)OC)cc1 (stereo not drawn)	-3	5	0.51	11*
Cc1ccc(NC(=O)C(OC(=O)c2ccccc2Cl)c2ccccc2)cc1Cl (stereo not drawn)	-36	6	-0.56	8.9*
C=CCN1C(=O)C(C)(C)N(C(C)=O)c2ccccc21	-31	28*	0.09	2
COc1cc(-n2c(=O)c3ccccc3n(CC(=O)c3ccccc3)c2=O)cc(OC)c1OC	/	/	/	5
Cc1nc2ccc(Br)cn2c1NC(C)(C)C	-22	3	-0.5	1
Cc1ccc(Oc2nc3c(c(=O)n(C)c(=O)n3C)n2C)cc1C	/	/	/	0
O=C(COC(=O)c1cc([N+](=O)[O-])ccc1NCCO)NCc1cccs1	/	/	/	11*
ClC(Br)=C(n1cnc2ccccc21)n1cnc2ccccc21	-53	41*	-1.3	0
CCOC(=O)/C(=C/c1ccc(OC(=O)c2ccccc2)cc1)C(C)=O	17	33*	-1.8	2
N#C/C(=C\c1cccnc1)C(=O)NC1CCCCC1	-18	32*	-0.63	2
FC(F)(F)c1cccc(Cn2cnc(NC(=S)NCCc3ccccc3)n2)c1	/	/	/	6
CC1CCCCC1NC(=O)/C(C#N)=C/c1ccccc1F (stereo not drawn)	-25	63*	-1.8	-1
CN(C)c1ccc(NC(=O)c2sc(SCC(=O)Nc3ccc(Br)cc3)nc2N)cc1	-43	0	1.4	8.7*
CCCC[n+]1c(-c2ccc(Cl)cc2Cl)csc1Nc1ccccc1	-25	32*	0.03	0
Oc1c(Br)cc(Cl)cc1C=Nc1ccc(N2CCOCC2)cc1	/	/	/	0
CC1CC2c3cccc(C(=O)O)c3C(=O)N2c2ccc(Cl)cc21 (stereo not drawn)	/	/	/	3
O=C(CC1Sc2ccccc2NC1=O)OCc1cc(=O)oc2cc(O)ccc12 (stereo not drawn)	-50	1	0.07	3
SMILES	Yeast growth inh	Yeast life ext	sdo1 growth	RAM network inh
O=C(Nc1ccc(Cl)cc1)c1csc(-c2ccccc2)n1	-56	-15	-0.98	9.7*
O=C(c1cc(COc2ccc(F)cc2F)on1)N1CCCC(c2ccccc2)C1 (stereo not drawn)	/	/	/	6
COC(=O)c1sc(S(=O)(=O)NCc2ccccc2)c(C(=O)OC)c1C	-44	1	-0.55	0
CCOC(=O)C1=C(O)/C(=C/c2ccc(OCC(=O)O)c(OCC)c2)SC1=Nc1ccc(C)cc1	/	/	/	7
CCn1cc(C(=O)NCCCOC)c2cc(OC)c(OC)cc2c1=O	-61	-11	-0.44	0
Cn1c(=O)[nH]c(=O)c2c1nc(N1CCCCC1)n2CC(O)CN1CCCCC1 (stereo not drawn)	2	45*	0.55	2
COc1cccc(/C=C2\C(=O)N(c3cccc(C)c3)C(=O)c3ccccc32)c1	-10	48*	-1.1	3
Cc1ccc2nc(N(CCN(C)C)C(=O)c3cc(Cl)sc3Cl)sc2c1	-16	-1	1.1	3
C=C(C)c1cccc(C(C)(C)NC(=O)Nc2ccc(Cl)cn2)c1	-35	-2	-1.3	11*
C=CCn1c(-c2ccc(OC)cc2)csc1=Nc1c(C)n(C)n(-c2ccccc2)c1=O	-38	100*	-0.71	2
Cc1csc(NC(=O)Cc2coc3cc(C)c(C(C)C)cc23)n1	83*	-18	-2.5	2
CCCCC(=O)N(Cc1ccc2c(c1)OCO2)Cc1nc2ccccc2c(=O)[nH]1	/	/	/	2
CCc1cc(OCCCCNCc2ccccc2)ccc1Cl	32	-9	-1.6	0
O=C(Nc1ccccc1)C1=C[C@H](c2csc3ccccc23)C[C@H](OCCCCO)O1	/	/	/	11*
O=C(OCC(=O)c1c[nH]c2ccccc12)c1ccc([N+](=O)[O-])s1	/	/	/	1
CC1CCCN(c2ccc(F)cc2N)C1 (stereo not drawn)	/	/	/	2
CC(=O)N(C(C)=O)c1c(C#N)c(C)n(-c2ccccc2)c1C(=O)c1ccccc1	-52	32*	-0.3	4
COc1ccc(/C=N/Nc2ccc(C(F)(F)F)cc2[N+](=O)[O-])cc1O	-59	2	0.17	10*
CN(C)S(=O)(=O)c1ccc(C(=O)Nc2nc(-c3cc4ccccc4o3)cs2)cc1	-57	28*	-0.59	3
c1ccc(-c2nnc3n2N=C(c2ccc4c(c2)OCO4)CS3)nc1	-55	-3	0.87	9.2*
Cc1cccc(C)c1-n1c(SCC(=O)NCc2ccco2)nc2ccccc2c1=O	5	-17	-1.1	1
CSc1ccccc1NC(=O)c1ccc(Cl)s1	-32	-9	0.54	3
COC(=O)CCCn1c(C)cc(C(=O)CCl)c1C	/	/	/	3
Cc1ccc(-n2c(O)c(C=Nc3ccc4c(c3)OCO4)c3ccccc3c2=O)cc1C	-58	-14	0.15	10*
NS(=O)(=O)c1ccc(NC(=O)/C=C/c2cn(-c3ccccc3)nc2-c2cccc(Cl)c2)cc1	/	/	/	3
SMILES	Yeast growth inh	Yeast life ext	sdo1 growth	RAM network inh
COc1ccc(C2C3=C(CC(C)(C)CC3=O)Nc3c2c(=O)[nH]c(=O)n3Cc2ccccc2)cc1 (stereo not drawn)	-12	3	-0.02	9.5*
CN(C)c1nc(N(C)C)nc(N(C#N)CCOc2ccccc2)n1	-46	/	-0.96	9.8*
COc1ccc(S(=O)(=O)NCc2ccc(C(=O)N3CCN(c4ccccn4)CC3)cc2)cc1	-47	-13	0.89	0
CCOC(=O)c1nnc(-c2ccccc2)nc1Sc1ccccc1Cl	-62	-3	-1.3	11*
CCOC(=O)c1cnc(SCC(=O)Nc2ccc(NC(C)=O)c(OC)c2)nc1N	-41	-5	-0.51	1
CCOC(=O)C1C(=O)NC(SCC(=O)Nc2nccs2)=C(C#N)C1c1ccccc1OCC (stereo not drawn)	-10	27*	-0.56	1
O=C(N/N=C/c1cccc([N+](=O)[O-])c1)C1COc2ccccc2O1 (stereo not drawn)	/	/	/	0
